Results published in article PMC3127012 (European Journal of Nuclear Medicine and Molecular Imaging, 2011).

Experiment: Biodistribution: uptake of 111In-labelled peptides in normal tissues
Assay type: in vivo, mice
Method in brief: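 Female athymic BALB/c mice with s.c. A431-CCK2R (2 × 10^6 cells, left flank) and mock-transfected A431 (right flank) tumours, ~0.1–0.2 g after ~10 days; n = 5/group. 111In-DOTA-peptide (11 GBq/μmol, >95% radiochemical purity) injected into the tail vein. Blood and organs were dissected at 1 and 4 h p.i., weighed, and gamma-counted; %ID/g, mean ± SD. Blocking group: 1,000-fold molar excess of unlabelled peptide, dissected at 4 h.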

| tissue uptake (mouse, in vivo, iv, 370 kBq (0.03 nmol)) | blood levels relative to the other peptides investigated (BALB/c nude mice, 111In-labelled peptide, 1 h p.i.) | Compound |
| --- | --- | --- |
| > 48 %ID/g |  | CSCC[C@H](NC(=O)[C@H](Cc1c[nH]c2ccccc12)NC(=O)CNC(=O)[C@H](Cc1ccc(O)cc1)NC(=O)[C@H](C)NC(=O)[C@H](CCC(=O)O)NC(=O)[C@H](CCC(=O)O)NC(=O)[C@H](CCC(=O)O)NC(=O)[C@H](CCC(=O)O)NC(=O)[C@H](CCC(=O)O)NC(=O)[C@@H](CCC(=O)O)NC(=O)CN1CCN(CC(=O)O)CCN(CC(=O)O)CCN(CC(=O)O)CC1)C(=O)N[C@@H](CC(=O)O)C(=O)N[C@@H](Cc1ccccc1)C(N)=O [MG0] |
|  | tenfold higher | DOTA-Gly-Ser-Cys-(Glu-Ala-Tyr-Gly-Trp-Nle-Asp-Phe-NH2)2 [MGD5] |
